Screening data from PubChem BioAssay.
An excerpt weighted towards active compounds, which were near 4.6% of everything screened.
Rtt109 HAT inh – inhibitors of C. albicans Rtt109/Vps75 HAT, primary screen, biochemical, ThioGlo CoA-SH fluorescence, plate reader; Histone acetyltransferase RTT109 (Candida albicans (strain SC5314 / ATCC MYA-2876)), …; purified Rtt109/Vps75, 4 h; inhibition, % at 34.9 µM; 330,000 compounds, 0.16% hits;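 active means inhibition of at least 50% in every replicate; inconclusive means best replicate reaches 50% inhibition but some replicates fall short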
FAS TE block – FAS thioesterase domain inhibitors, primary screen, biochemical, fluorescence intensity, uHTS; Fatty acid synthase (Homo sapiens), P49327; recombinant FAS-TE, OMFH fluorogenic substrate, fluorescence endpoint; inhibition, % at 15 µM; 360,000 compounds, 0.67% hits; AID 602261, 2012;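 active means compounds whose normalised, plate-corrected inhibition of enzyme fluorescence in the single-dose primary screen is 50% or more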;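 further: 0% = DMSO with enzyme and 100% = substrate without enzyme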
ALR H2O2 inh – inhibitors of human ALR sulfhydryl oxidase, primary screen, biochemical, H2O2 detection, HRP-luminol luminescence, single point; FAD-linked sulfhydryl oxidase ALR (Homo sapiens), P55789; 290,000 compounds, 3.8% hits; purified ALR, DTT oxidation; inhibition, % (concentration not given with the values); AID 485317, 2010;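 active means mean replicate inhibition above about 79%, with every replicate also reaching it, limit read from the data; inconclusive means only one of the two criteria met; inactive means mean below limit and not every replicate reaching it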
Target sequence (P55789 whole entry, looked up): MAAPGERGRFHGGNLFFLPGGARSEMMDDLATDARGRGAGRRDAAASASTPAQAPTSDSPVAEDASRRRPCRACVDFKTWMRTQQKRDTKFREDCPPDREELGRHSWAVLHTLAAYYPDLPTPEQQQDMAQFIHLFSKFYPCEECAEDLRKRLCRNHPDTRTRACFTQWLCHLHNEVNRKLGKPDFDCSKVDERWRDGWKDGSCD
UCH37 inh – inhibitors of human UCH37 deubiquitinase, primary screen, biochemical, Ub-AMC cleavage, fluorescence | Ubiquitin carboxyl-terminal hydrolase isozyme L5 (Homo sapiens), Q9Y5K5 | purified proteasome/UCH37 | inhibition, % (no concentration beside the values) | 330,000 compounds, 0.33% hits;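 active means mean inhibition over replicate wells above about 20%, limit read from the data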;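 further: 0% = compound-free wells with enzyme and 100% = wells lacking proteasome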
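Material: Human UCH37 enzyme supplied as purified proteasome complex | Schedule: 30 min compound-proteasome preincubation then 25 min substrate reaction, room temperature | Detection: AMC fluorescence from Ub-AMC cleavage, excitation 355 nm, emission 460 nm | Benchmarks: Wells without proteasome as full block, compound-free enzyme plus substrate as uninhibited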
PfM18AAP inh – PfM18AAP inhibitors, malaria aminopeptidase, primary screen, biochemical, QFRET, recombinant enzyme. 290,000 compounds, 1.2% hits. H-Glu-NHMec fluorogenic cleavage. M18 aspartyl aminopeptidase (Plasmodium falciparum 3D7). AID 1822, 2009. inhibition, % at 7.35 µM;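 active means inhibition above the campaign mean inhibition over all tested compounds plus 3 SD, cut at about 28% in these data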;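 further: 0% = plate median of test compound wells and 100% = 2 mM ZnCl2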
HDAC3 inh – HDAC3 deacetylase inhibitors, primary screen, biochemical, fluorescence, cell-free homogeneous | Histone deacetylase 3 (Homo sapiens), O15379 | recombinant HDAC3, fluorogenic peptide/trypsin coupled | inhibition, % at 8.3 µM | 320,000 compounds, 0.15% hits; in the data active means inhibition above about 26%, passing the limit was not always enough; inconclusive means no clear call, values can overlap the other calls
Target sequence (O15379 whole entry, looked up): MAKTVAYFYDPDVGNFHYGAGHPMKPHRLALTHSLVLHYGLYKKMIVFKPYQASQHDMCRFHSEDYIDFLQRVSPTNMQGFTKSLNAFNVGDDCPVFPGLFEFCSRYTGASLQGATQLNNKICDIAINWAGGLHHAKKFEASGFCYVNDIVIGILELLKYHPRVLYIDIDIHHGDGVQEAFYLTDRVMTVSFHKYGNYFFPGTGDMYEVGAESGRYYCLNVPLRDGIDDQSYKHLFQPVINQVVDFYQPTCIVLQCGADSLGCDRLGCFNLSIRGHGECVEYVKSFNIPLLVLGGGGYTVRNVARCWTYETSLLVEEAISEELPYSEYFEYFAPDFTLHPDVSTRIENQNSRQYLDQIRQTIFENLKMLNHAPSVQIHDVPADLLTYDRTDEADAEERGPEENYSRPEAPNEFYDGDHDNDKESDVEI
Numbers without * were called inactive; ? = inconclusive; nt = not tested or not shown.

SMILES | Rtt109 HAT inh | FAS TE block | ALR H2O2 inh | UCH37 inh | PfM18AAP inh | HDAC3 inh
Cc1ccc(NC(=O)Cc2nc(-c3c[nH]c(C(=O)N4CCCC4)c3)cs2)c(C)c1 | -3 | -8 | 98* | -2 | nt | 2
CNC(=O)c1c(NC(=O)c2nc3ccccc3s2)sc2c1CCC2 | 0 | 12 | 97* | -7 | 4 | 6
S=C(Nc1ccc(Cl)cc1)Nc1ccc2cn[nH]c2c1 | 9 | -4 | -12 | -2 | 4 | 1
COc1ccc(-c2csc(N3CCN(C(=O)c4ccco4)CC3)n2)cc1 | -2 | 6 | 64 | 6 | 8 | 1
CCOC(=O)C(=O)Nc1nc(-c2ccccc2)c(-c2ccccc2)o1 | 1 | -14 | 88* | 2 | 1 | 3
COc1ccc(C=NNC(=O)c2ccncc2)c(OC)c1 | nt | nt | nt | 13 | nt | nt
O=C(Cc1cccc2ccccc12)NN=C1CCCc2ccccc21 | nt | nt | nt | 0 | nt | nt
c1ccc(C2=NOC(c3nnc(-c4ccccc4)o3)C2)cc1 (centres undefined) | -1 | -10 | nt | 33* | nt | -2
Clc1cccc(C2Nc3cccc4cccc(c34)N2)c1 | -6 | 25 | 12 | 8 | 32* | 3
CC(C(=O)Nc1ccccc1)C(=O)Nc1ccccc1 | 3 | -5 | 6 | 3 | -1 | 5
CCOc1cc(/C=N/NC(=O)CCn2nnc3ccccc32)ccc1O | 1 | -1 | 100* | nt | 6 | -1
CC(=NOC(=O)c1ccccc1)c1c(C)nc2cc(C)ccn12 | nt | nt | nt | 0 | nt | nt
Cc1nnc(NN=CC(C)c2ccccc2)[nH]c1=O (centres undefined) | nt | nt | nt | 6 | nt | nt
COc1ccc(Br)cc1C=c1sc2nc(-c3ccco3)nn2c1=O | nt | nt | nt | -1 | nt | nt
COc1ccc(C=NNC(=O)CCc2c(C)n[nH]c2C)cc1O | nt | nt | nt | 2 | nt | nt
COc1cccc(OCc2cc(C=NNc3ccc(C(=O)O)cc3)ccc2OC)c1 | nt | nt | nt | -18 | nt | nt
CCOC(=O)c1c(N)sc(C(=O)Nc2ccccc2)c1C | 0 | 2 | nt | 0 | -8 | 4
CC1=NN(/C(=N/c2nnc(C)s2)Nc2ccccc2)[C@H](c2ccc(C)cc2)S1 | nt | nt | nt | 7 | nt | nt
Nc1ccc(Br)c2cccnc12 | 5 | 0 | -10 | 25* | 24 | -1
COc1ccc(C=NS(=O)(=O)CCc2ccccc2)c(OC)c1 | nt | nt | nt | 2 | nt | nt
CC(C)c1ccc(CNc2ccc(N3CCOCC3)cc2)cc1 | 1 | -7 | 99* | -3 | 8 | 4
O=C(O/N=C(/c1ccccc1)c1ccncc1)c1cccc(F)c1 | 4 | 0 | 0 | nt | 5 | 17
CC(=NNc1nc(N)cc(Cl)n1)c1cccc(N)c1 | nt | nt | nt | 5 | nt | nt
Cc1cc(NC(=O)CSc2c[nH]c3ccccc23)no1 | 1 | -7 | 99* | 4 | 0 | 3
CCn1c2ccccc2c2cc(/C=N/n3cnnc3)ccc21 | 23 | 1 | nt | nt | -4 | -13
SMILES | Rtt109 HAT inh | FAS TE block | ALR H2O2 inh | UCH37 inh | PfM18AAP inh | HDAC3 inh
Cc1cccc(NC2=CC(=NS(=O)(=O)c3cccs3)c3ccccc3C2=O)c1 | nt | nt | nt | 50* | nt | nt
Cc1cc(NN=Cc2ccccc2Br)nc2ccccc12 | nt | nt | nt | 3 | nt | nt
COc1ccc(OC)c(C2CC(=O)N3CN(c4cccc(Cl)c4)CSC3=C2C#N)c1 (centres undefined) | -2 | 21 | -5 | 4 | 20 | 5
CC(CC(=O)Nc1ccccn1)=NNC(=O)C(=O)Nc1ccccc1C | nt | nt | nt | 1 | nt | nt
COc1cccc(N2C(=O)C3CCCN3C2c2ccc(N(C)C)cc2)c1 (centres undefined) | 6 | -4 | 95* | 5 | -6 | 2
Cc1ccc(C(=O)NCCc2nnc3ccc(SCC(=O)N4CCCC4)nn23)cc1 | -13 | -5 | 42 | -1 | -10 | -10
COc1cccc(C=NNc2c(Cl)cncc2Cl)c1O | nt | nt | nt | 7 | nt | nt
O=C(Nc1ccccc1N1CCOCC1)c1cccc(F)c1 | 4 | 2 | 96* | 2 | 1 | -2
O=C(CSc1ncnc2ccccc12)Nc1ccc2c(c1)OCCO2 | -11 | 0 | 95* | 8 | -3 | -3
O=c1c(C=NO)c(Nc2ccccc2)nc2ccccn12 | nt | nt | nt | 5 | nt | nt
CS/C(N)=N/N=Cc1ccc([N+](=O)[O-])cc1 | nt | nt | nt | 11 | nt | nt
Nc1ccc2nc(SCC(=O)N3CCN(c4ccccc4)CC3)sc2c1 | -1 | 2 | nt | 7 | -7 | 1
O=C1/C(=C/c2ccc(O)cc2)SC(=S)N1CC1CCCO1 (centres undefined) | 16 | -11 | 99* | 7 | 7 | nt
Cc1ccc(NC(=O)CN2C(=O)NC(C)(c3ccc(Cl)cc3)C2=O)cc1 (centres undefined) | 12 | 9 | 0 | 2 | 0 | 9
Cn1ccsc1=NC(=O)Nc1cccc(C(F)(F)F)c1 | nt | nt | nt | 0 | nt | nt
CN(C)c1ccc(CN(C(=O)c2cc3ccccc3oc2=O)C2CCS(=O)(=O)C2)cc1 (centres undefined) | 3 | -1 | 89* | 10 | 10 | 4
CCCOc1ccc(Cl)cc1CNc1ccccc1 | -19 | 45 | 98* | 0 | -6 | -1
CCN(CC)CC(=O)c1ccc(-c2ccccc2)cc1 | 0 | -5 | 99* | -1 | 5 | -3
O=C(NCC(c1ccco1)N1CCN(c2ccc(F)cc2)CC1)c1ccco1 (centres undefined) | 1 | -1 | 55 | 0 | nt | -2
CCN(CC)c1ccc(NC(=O)Cn2cc3c(n2)CCC(C)C3)c(C)c1 (centres undefined) | -6 | 3 | 99* | 2 | 25 | 17
CC(=NNC(=O)c1ccc(C)cc1)C1C(=O)c2ccccc2C1=O | nt | nt | nt | 19 | nt | nt
O=C(CSc1nccn1-c1cccc(Cl)c1)Nc1ccc2c(c1)OCCO2 | -2 | 4 | 99* | 4 | 8 | -1
CCOC(=O)Nc1ccc2c(c1)N(C(=O)N1CCN(C)CC1)c1ccccc1S2 | -11 | -2 | 98* | 7 | 5 | 4
COC(=O)c1[nH]c2ccc(Cl)cc2c1NC(=O)Oc1ccccc1 | -17 | -1 | 100* | -71 | 8 | -15
CCOC(=O)C1=C(CS(=O)(=O)c2ccc(F)c(C)c2)NC(=O)NC1c1ccc(O)c(O)c1 (centres undefined) | 4 | -4 | 98* | 2 | 75* | 5
O=C(NN=Cc1cccs1)C1CC(=O)N(c2ccccc2)C1 (centres undefined) | nt | nt | nt | 3 | nt | nt
